# Assay results reported in PubChem BioAssay AID720508 (The Scripps Research Institute Molecular Screening Center, 2013).
# About 500 (0.14%) of roughly 370,000 compounds were called active. What follows is part of a selection rich in actives, with near analogues and random picks from the rest. A number with no mark means an inactive call.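 Rule for the calls: active = inhibition above the mean of compounds falling within the control limits plus 3 SD of them (cut at about 14% in these data); inactive = the rest.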
# Biological target: Fibrinogen beta chain (Homo sapiens) (UniProt P02675)
# Test: inhibitors of Tn7 peptide binding to fibrin DD(E), primary screen, biochemical, fluorescence polarization, human fibrin, Tn7 probe (AID 720508);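 note: 0% = plate median of compound wells and 100% = 10 µM Aha-Tn7 peptide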
# Conditions: FP displacement of FITC-Tn7 peptide from fibrin DD(E); at 8.3 µM; hits give high values; 0% = median of compound wells per plate
# Procedure, shortened: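 assay system = human clot-derived fibrin DD(E) complex | quantity = Fibrin-DD(E) at 2 µM final | timing = 10 min preincubation, 3 h with tracer, room temperature | signal = fluorescence polarization | measure = percent inhibition | benchmarks = high control wells with 10 µM unlabelled Aha-Tn7 peptide (full inhibition) | replicates = singlicate testing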
# Fibrinogen beta chain (Homo sapiens), sequence (P02675 whole entry, looked up): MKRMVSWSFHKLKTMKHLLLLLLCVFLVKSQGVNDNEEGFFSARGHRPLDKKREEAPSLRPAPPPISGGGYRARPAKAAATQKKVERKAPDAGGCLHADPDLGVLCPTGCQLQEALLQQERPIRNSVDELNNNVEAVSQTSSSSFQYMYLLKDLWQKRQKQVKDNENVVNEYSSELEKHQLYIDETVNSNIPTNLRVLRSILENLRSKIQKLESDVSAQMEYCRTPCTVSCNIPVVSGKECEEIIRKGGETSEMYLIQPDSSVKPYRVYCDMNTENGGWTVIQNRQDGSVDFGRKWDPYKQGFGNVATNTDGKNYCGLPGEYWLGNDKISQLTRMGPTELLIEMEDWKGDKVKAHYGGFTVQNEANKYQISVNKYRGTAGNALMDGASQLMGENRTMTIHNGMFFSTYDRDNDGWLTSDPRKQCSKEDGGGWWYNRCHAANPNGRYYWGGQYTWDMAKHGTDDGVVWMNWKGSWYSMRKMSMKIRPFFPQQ
row,Compound,inhibition
1,COc1ccc(-c2csc(C(O)c3cccc(Cl)c3)n2)cn1 (stereo not drawn),-9.22%
2,COc1ccc(NC(=O)NNC(=O)COc2cc(C)c(Cl)c(C)c2)c(OC)c1,-5.88%
3,O=C(NCCCN1CCCCC1)C1CCCN(c2ncnc3c2nc2n3CCCCC2)C1 (stereo not drawn),-0.83%
4,C=CCOc1c2ccc(C(=O)N(CC)c3ccc(OC)cc3)cc2nn1C,1.93%
5,O=S1(=O)c2c(cccc2N2CC[C@H](O)C2)O[C@@H]2CCN1C2,4.53%
6,CCN(CC)CCCC(C)n1c2nc(=O)[nH]c(=O)c-2nc2cc(Cl)ccc21 (stereo not drawn),-7.28%
7,CC(=O)c1cc(-c2ccccc2)n(CCC(=O)NC2CCCCCC2)c1C,-2.95%
8,O=C(/C=C/c1ccccc1[N+](=O)[O-])NCC1CCCO1 (stereo not drawn),14.7% (active)
9,Cc1ccc(S(=O)(=O)CC(=O)Nc2sc(C)c(C)c2C(N)=O)cc1,-0.13%
10,CCOC(=O)C=Cc1ccc(C(=O)OCC)[nH]1,-0.66%
11,CC(=O)Nc1ccc(CN2CCN(Cc3ccc(F)c(F)c3)C(CCO)C2)cc1 (stereo not drawn),0.97%
12,CCCC(=O)N1CCC(CCC(=O)NC2CC2)CC1,-7.44%
13,CC(C)c1nnc(NC(=O)CCC(=O)N2CCN(c3cccc(Cl)c3)CC2)s1,3.33%
14,NC(=O)c1cc(S(=O)(=O)N2CCCC2)ccc1OCc1ccc(F)cc1,0.91%
15,OCCn1c(-c2ccccc2)csc1=Nc1ccccc1,5.44%
16,COCCNC(=O)CSc1nc2c(n1-c1ccccc1)CCCC2,-3.74%
17,Cc1cc2occ(CC(=O)NNC(=O)c3ccccc3F)c2cc1C,-1.71%
18,CCC(=O)N1CCN=C1SCc1ccc(F)cc1,1.78%
19,Cc1ccc(CN2CCN(Cc3ccc(OCCO)cc3)CC2CCO)o1 (stereo not drawn),7.01%
20,CO[C@H]1[C@@H]2C=CO[C@@H](O[C@H]3O[C@@H](CO)[C@H](O)[C@@H](O)[C@@H]3O)[C@@H]2[C@@]2(CO)O[C@@H]12,-5.28%
21,O=C(COC(=O)c1ccc([N+](=O)[O-])cc1Cl)NC(=O)c1ccccc1,17.7% (active)
22,Cc1nnc2n1N=C(c1ccc3c(c1)NC(=O)CO3)CS2,15.4% (active)
23,C=CCOc1ccc(/C=C/C(=O)OCC(=O)NC2CCCCCC2)cc1,0.53%
24,COC(=O)[C@H](C(C)C)N1CCc2nnn(Cc3ccc(C)cc3)c2-c2ccccc2S1(=O)=O,5.12%

row,Compound,inhibition
1,COc1ccccc1-c1sc2ccccc2c1C#CC1(O)CCCCC1,1.77%
2,COc1cc(OC)c(C(=S)N2CCCC2)cc1OC,2.99%
3,CC(OC(=O)CN1C(=O)COc2ccccc21)C(=O)NCc1ccc(F)cc1 (stereo not drawn),-2.52%
4,OC(c1ccccc1)c1nc(-c2cnc3ccccc3c2)cs1 (stereo not drawn),15.7% (active)
5,CC(C)[C@H](NC(=O)N1CCn2c1nc1ccccc12)C(=O)NCc1ccc2c(c1)OCO2,1.52%
6,CN(C(=O)CSc1nc(C2CC2)nc2ccccc12)c1nc(-c2ccccc2)cs1,-7.43%
7,CCc1nc2c(OCCC3CCCCC3)cccn2c1N(C)C(=O)c1ccco1,-2.4%
8,CN(Cc1ccccc1)CC(O)COc1ccc(CNCc2cc3ccccc3s2)cc1 (stereo not drawn),5.14%
9,O=C(NC1CCCCN(Cc2cccc(C(F)(F)F)c2)C1=O)c1ccccc1I (stereo not drawn),2.66%
10,O=C(COC(=O)CNS(=O)(=O)c1ccccc1)NC12CC3CC(CC(C3)C1)C2,2.98%
11,O=[N+]([O-])/C=C/c1ccc2c(ccn2Cc2ccccc2)c1,0.19%
12,COc1ccccc1/C=C/C(=O)OCC(=O)NC1CCCCCC1,8.08%
13,Cc1cc(=O)[nH]c2nnnn12,-1.23%
14,O=c1o[nH]c(-c2ccccc2)c1N=Nc1c(F)cccc1Cl,1.8%
15,CN(CC(=O)Nc1ccc(F)c(F)c1F)C(=O)C1CC(=O)N(C2CCCC2)C1 (stereo not drawn),0.71%
16,O=C(Cn1cnc2c(nnn2Cc2ccc(F)cc2)c1=O)NCc1ccc2c(c1)OCO2,-1.63%
17,O=C(Nc1ccc2c(c1)OCO2)c1sc2cc(Cl)ccc2c1Cl,6.59%
18,COCCn1c(N)c(NCc2ccccc2)c(=O)[nH]c1=O,8.37%
19,COC(=O)CNC(=O)C(CCSC)NC(C)=O (stereo not drawn),3.11%
20,CSCCNC(=O)c1ccc2nc(Cc3ccccc3F)oc2c1,-0.81%
21,N#Cc1cccc(CN2CCC(=O)N(CCO)CC2)c1,7.16%
22,CC(C)CNC(=O)COC(=O)/C=C/c1ccccc1[N+](=O)[O-],2.51%
23,Cc1ccc(N(C(=O)C(F)(F)F)C(C(=O)NC2CCCCC2)c2ccncc2)cc1C (stereo not drawn),5.16%
24,O=C(COC(=O)c1ccccc1NC(=O)c1ccco1)Nc1ccc2c(c1)OC(F)(F)O2,-0.79%

row,Compound,inhibition
1,CN1c2ccc(C=O)c3c(C=O)ccc(c23)N(C)C1(C)C,16.9% (active)
2,Cc1ccccc1CCNC(=O)C1CCC(=O)N(Cc2ccc(Cl)cc2)C1 (stereo not drawn),7.94%
3,COCCCNC(=O)Cc1ccc(-n2c(C)nc3cccnc32)cc1,1.6%
4,Cc1cc(C)c2cc(CN(Cc3cccs3)Cc3nnnn3CC3CCCO3)c(=O)[nH]c2c1 (stereo not drawn),-1.42%
5,CC(C)=CCCC1(C)C=Cc2c(ccc3c2[nH]c2cc(O)c(C)cc23)O1 (stereo not drawn),-5.67%
6,O=S1(=O)CC(N2CCN(Cc3ccccc3F)CC2)CN1Cc1cn(Cc2cccc(C(F)(F)F)c2)nn1 (stereo not drawn),1.27%
7,Cc1nn(C)c(C)c1S(=O)(=O)N1CCc2ccccc21,-4.06%
8,Nc1nc2n(n1)C(c1ccco1)CC(c1ccc(Cl)c(Cl)c1)N2 (stereo not drawn),-5.38%
9,Cc1ccc(C)c(NS(=O)(=O)c2c(C)[nH]c(C)c2C(=O)N2CCCCC2)c1,-9.23%
10,CSC1=NC2(C)CCCCC2C12C=CC(=O)C=C2 (stereo not drawn),6.72%
11,Cc1nn(C(C)(C)C)c(OC(=O)CC(C)C)c1S(=O)(=O)c1ccccc1,1.04%
12,Cc1c(C(=O)O)nnn1-c1nonc1N,1.32%
13,CCC(C)[C@H](NC(=O)N1c2ccccc2NC(=O)[C@@H]1C(C)C)C(=O)N[C@@H](Cc1ccccc1)C(=O)O (stereo partly drawn),-4.14%
14,C=CCN1CCN(c2ccncc2S(=O)(=O)N2CCN(C)CC2)CC1,7.05%
15,Cc1ccc(OCc2nc(C#N)c(N3CCCC3)o2)cc1,0.61%
16,O=C(NCc1ccccc1)C1CCCN(c2nc3ccsc3c(=O)s2)C1 (stereo not drawn),-2.86%
17,CC(C)NC(=O)C1(C)CCCCN1Cc1cccc(C(F)(F)F)c1 (stereo not drawn),1.37%
18,COc1ccc(/C=C2\CCCC3C2=NN(C(=O)c2scnc2C)C3c2ccc(OC)cc2)cc1 (stereo not drawn),2.65%
19,CCC1CCCCN1C(=S)Nc1ccc(SC(F)F)cc1 (stereo not drawn),5.34%
20,CC(C)C[C@H]1CNC(=S)N1C[C@H]1CCCN1C[C@H](Cc1ccc(O)cc1)N1C[C@H](Cc2ccc(O)cc2)N(CC2CCCCC2)C1=S,-3.09%
21,COc1ccc(C(C(=O)NC2CCCCC2)N(C(=O)Cc2c[nH]c3ccccc23)c2ccccc2)cc1OC (stereo not drawn),2.39%
22,Cc1cc(C)c2nc3nc(C)cc(C)c3c(N)c2c1,3.42%
23,O=C(COC(=O)c1ccc(N2CCCC2=O)cc1)c1ccc(OC(F)F)cc1,-9.52%
24,O=S(=O)(c1cccc(-c2nnc(SC(F)F)n2-c2ccccc2)c1)N1CCCCC1,3.4%

row,Compound,inhibition
1,CN(C)CCNC(=O)C(C(=O)c1ccccc1)n1ccccc1=O (stereo not drawn),8.86%
2,O=S(=O)(NCC1CCCO1)c1cnc(Cl)c(Cl)c1 (stereo not drawn),0.79%
3,O=C1NC(=Nc2ccc(Cl)cc2)SC1Cc1cccc(Cl)c1Cl (stereo not drawn),0.11%
4,O=C(COC(=O)/C=C/c1ccc(OC(F)F)cc1)NC1CCCCC1,13.9% (active)
5,C=C(C)C#CC(Cc1ccccc1)N(CC1CC1)/C(N)=N/C(=O)OCc1ccccc1 (stereo not drawn),1.85%
6,O=C(c1ccc(OC2CCN(C(=O)c3cccnc3)CC2)cc1)N1CCCCCC1,3.65%
7,CN1CCc2ccccc2C1Cc1ccccc1NC(=O)c1sc2ccccc2c1Cl (stereo not drawn),-2.71%
8,Clc1ccc(CN2CCCCCC2)cc1Cl,1.42%
9,CC(C)CC(=O)c1c[nH]c(C(=O)NCc2ccccc2)c1,-1.06%
10,COc1ccc(S(=O)(=O)c2c[nH]c(=S)[nH]c2=O)cc1Cl,14.8% (active)
11,CN1C(=O)c2cccc3c(N)ccc(c23)C1=O,24.4% (active)
12,S=C(NC1CCCCC1)NN1CCOCC1,4.52%
13,COc1ccc(Br)c2c1C(=O)CC2,-5.83%
14,Cc1cc(C(=O)OC(C)C(=O)NC2CCCCC2C)c(C)o1 (stereo not drawn),-2.98%
15,CC(=O)CC(CC(=O)NC1CCCCC1)c1ccccc1 (stereo not drawn),4.93%
16,O=C(Cn1cnc2ccccc2c1=O)NNC(=O)c1ccccc1F,-3.62%
17,Cc1cc(C)cc(N(CCC#N)C(=O)CN2C(=O)NC3(CCCC3)C2=O)c1,-4.5%
18,O=C(/C=C/c1ccc([N+](=O)[O-])cc1)NCCSCc1ccco1,1.56%
19,C=CCOc1cccc(C2C(C(=O)c3ccc(C)o3)=C(O)C(=O)N2CCN2CCOCC2)c1 (stereo not drawn),0.33%
20,CC(C)(C)OC(=O)N1CCC(C(=O)Nc2cccc(C(=O)NCCc3ccccc3)c2)CC1,-2.62%
21,COc1ccc(OCCCC(=O)Nc2cccc(S(=O)(=O)N3CCCCCC3)c2)cc1,6.07%
